In ChEMBL document CHEMBL1131143, “Predictive models for GABAA/benzodiazepine receptor subtypes: studies of quantitative structure-activity relationships for imidazobenzodiazepines at five recombinant GABAA/benzodiazepine receptor subtypes [alphaxbeta3gamma2 (x = 1-3, 5, and 6)] via comparative molecular field analysis” (J Med Chem, 1998):

Legend:
Assay type in all cases: protein-complex assay
[1] = molecular target: T1, GABA-A receptor; alpha-6/beta-3/gamma-2 (Homo sapiens, UniProt P18507+P28472+Q16445); assay: Inhibition of Gamma-aminobutyric acid A receptor alpha-6-beta-3-gamma-2 at 1 uM
T1 sequence (Q16445 whole entry, one chain of several): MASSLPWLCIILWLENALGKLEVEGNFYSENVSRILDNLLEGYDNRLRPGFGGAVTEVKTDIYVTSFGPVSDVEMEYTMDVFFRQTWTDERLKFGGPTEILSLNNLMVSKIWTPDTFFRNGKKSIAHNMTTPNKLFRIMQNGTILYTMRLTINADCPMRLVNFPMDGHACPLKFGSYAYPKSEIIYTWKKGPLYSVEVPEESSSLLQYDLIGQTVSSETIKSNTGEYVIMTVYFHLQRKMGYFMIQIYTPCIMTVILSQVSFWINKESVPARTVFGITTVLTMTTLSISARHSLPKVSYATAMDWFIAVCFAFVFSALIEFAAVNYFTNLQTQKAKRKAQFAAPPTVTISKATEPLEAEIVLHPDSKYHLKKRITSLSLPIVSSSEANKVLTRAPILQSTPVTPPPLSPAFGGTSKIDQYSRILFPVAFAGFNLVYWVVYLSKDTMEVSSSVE
Procedure, shortened: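 Competition binding on Ltk⁻ cells expressing human α6β3γ2, radioligand [³H]Ro 15-4513. Cells scraped into PBS, spun at 3000g, resuspended in 10 mM KH₂PO₄/100 mM KCl pH 7.4. Nonspecific binding with 10⁻⁵ M diazepam; 1 h to equilibrium at 4 °C; filtration, ice-cold buffer wash, scintillation counting.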

[2] = molecular target: T2, GABA-A receptor; alpha-5/beta-3/gamma-2 (Homo sapiens, UniProt P18507+P28472+P31644); assay: Binding affinity for Gamma-aminobutyric acid A receptor alpha-5-beta-3-gamma-2
T2 sequence (P18507 whole entry): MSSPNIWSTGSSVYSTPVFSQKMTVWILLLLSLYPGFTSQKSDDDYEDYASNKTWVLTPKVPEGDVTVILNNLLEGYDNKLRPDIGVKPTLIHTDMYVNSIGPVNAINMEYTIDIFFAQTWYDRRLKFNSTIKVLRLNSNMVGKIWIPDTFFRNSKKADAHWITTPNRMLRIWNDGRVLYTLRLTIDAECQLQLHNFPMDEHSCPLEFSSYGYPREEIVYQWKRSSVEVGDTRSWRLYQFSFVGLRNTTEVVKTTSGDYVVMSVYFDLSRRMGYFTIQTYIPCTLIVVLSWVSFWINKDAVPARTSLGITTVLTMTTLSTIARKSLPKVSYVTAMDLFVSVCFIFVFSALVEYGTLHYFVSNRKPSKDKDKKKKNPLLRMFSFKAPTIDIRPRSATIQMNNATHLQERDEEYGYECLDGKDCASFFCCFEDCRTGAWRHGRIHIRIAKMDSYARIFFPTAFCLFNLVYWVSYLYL
T2 sequence (P28472 whole entry): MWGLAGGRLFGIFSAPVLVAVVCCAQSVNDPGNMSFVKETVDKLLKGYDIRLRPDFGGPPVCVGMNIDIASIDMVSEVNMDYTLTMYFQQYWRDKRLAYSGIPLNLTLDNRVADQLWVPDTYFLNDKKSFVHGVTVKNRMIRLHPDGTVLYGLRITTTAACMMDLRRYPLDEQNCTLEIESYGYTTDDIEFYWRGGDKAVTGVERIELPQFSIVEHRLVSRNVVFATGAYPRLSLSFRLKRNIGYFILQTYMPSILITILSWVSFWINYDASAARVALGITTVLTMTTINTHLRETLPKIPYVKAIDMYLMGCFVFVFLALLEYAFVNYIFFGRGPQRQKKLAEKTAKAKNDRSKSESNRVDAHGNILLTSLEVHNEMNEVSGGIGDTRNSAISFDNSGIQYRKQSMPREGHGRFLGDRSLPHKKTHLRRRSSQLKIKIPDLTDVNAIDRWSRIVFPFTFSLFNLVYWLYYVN
T2 sequence (P31644 whole entry): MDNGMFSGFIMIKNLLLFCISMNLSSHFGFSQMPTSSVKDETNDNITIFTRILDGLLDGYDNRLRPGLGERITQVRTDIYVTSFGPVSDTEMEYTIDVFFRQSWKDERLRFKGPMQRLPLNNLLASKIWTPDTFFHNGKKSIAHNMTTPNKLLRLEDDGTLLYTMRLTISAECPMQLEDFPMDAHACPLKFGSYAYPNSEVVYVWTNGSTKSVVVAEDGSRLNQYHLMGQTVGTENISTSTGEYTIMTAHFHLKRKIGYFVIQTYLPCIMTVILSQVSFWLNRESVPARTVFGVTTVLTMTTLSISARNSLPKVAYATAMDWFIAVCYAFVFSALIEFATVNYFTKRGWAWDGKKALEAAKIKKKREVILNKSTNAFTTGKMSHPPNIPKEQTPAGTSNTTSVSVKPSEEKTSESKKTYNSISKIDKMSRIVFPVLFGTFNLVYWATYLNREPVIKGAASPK

[3] = molecular target: T3, GABA-A receptor; alpha-1/beta-3/gamma-2 (Homo sapiens) (UniProt P14867+P18507+P28472); assay: Inhibition of GABA-A benzodiazepine receptor alpha-1-beta-3-gamma-2 subunits at 1 uM
[4] = molecular target: GABA-A receptor; alpha-2/beta-3/gamma-2 (Homo sapiens) (UniProt P18507+P28472+P47869); assay: Inhibition of GABA-A benzodiazepine receptor alpha-2-beta-3-gamma-2 subunits at 1 uM
[5] = molecular target: GABA-A receptor; alpha-3/beta-3/gamma-2 (Homo sapiens) (UniProt P18507+P28472+P34903); assay: Inhibition of GABA-A benzodiazepine receptor alpha-3-beta-3-gamma-2 subunits at 1 uM
[6] = molecular target: T1, GABA-A receptor; alpha-6/beta-3/gamma-2; assay: Binding affinity against Gamma-aminobutyric acid A receptor alpha-6-beta-3-gamma-2
Procedure, shortened: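 Cells scraped into PBS, spun at 3000g, resuspended in 10 mM KH₂PO₄/100 mM KCl pH 7.4. Nonspecific binding with 10⁻⁵ M diazepam; 1 h to equilibrium at 4 °C; filtration, ice-cold buffer wash, scintillation counting.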

[7] = molecular target: T4, GABA-A receptor; alpha-2/beta-3/gamma-2 (Homo sapiens, UniProt P18507+P28472+P47869); assay: Binding affinity for alpha-2-beta-3-gamma-2 GABA-A benzodiazepine receptor subunits
T4 sequence (P18507 whole entry): T2 sequence (P18507 whole entry)
T4 sequence (P28472 whole entry): T2 sequence (P28472 whole entry)
T4 sequence (P47869 whole entry): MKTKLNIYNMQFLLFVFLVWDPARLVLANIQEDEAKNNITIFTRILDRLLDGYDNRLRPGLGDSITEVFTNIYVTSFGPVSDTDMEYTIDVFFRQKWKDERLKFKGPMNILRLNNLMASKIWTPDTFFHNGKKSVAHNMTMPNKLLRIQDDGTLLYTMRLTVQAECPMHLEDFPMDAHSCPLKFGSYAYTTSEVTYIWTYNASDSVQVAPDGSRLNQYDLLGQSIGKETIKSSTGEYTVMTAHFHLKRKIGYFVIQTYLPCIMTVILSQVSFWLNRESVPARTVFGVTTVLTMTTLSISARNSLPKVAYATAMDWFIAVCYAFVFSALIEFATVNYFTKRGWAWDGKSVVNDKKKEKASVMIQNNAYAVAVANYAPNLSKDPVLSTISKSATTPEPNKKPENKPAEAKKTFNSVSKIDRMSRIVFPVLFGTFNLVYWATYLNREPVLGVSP

[8] = molecular target: T5, GABA-A receptor; alpha-3/beta-3/gamma-2 (Homo sapiens, UniProt P18507+P28472+P34903); assay: Binding affinity against alpha-3-beta-3-gamma-2 GABAA/BzR receptor subtype.
T5 sequence (P18507 whole entry): T2 sequence (P18507 whole entry)
T5 sequence (P28472 whole entry): T2 sequence (P28472 whole entry)
T5 sequence (P34903 whole entry): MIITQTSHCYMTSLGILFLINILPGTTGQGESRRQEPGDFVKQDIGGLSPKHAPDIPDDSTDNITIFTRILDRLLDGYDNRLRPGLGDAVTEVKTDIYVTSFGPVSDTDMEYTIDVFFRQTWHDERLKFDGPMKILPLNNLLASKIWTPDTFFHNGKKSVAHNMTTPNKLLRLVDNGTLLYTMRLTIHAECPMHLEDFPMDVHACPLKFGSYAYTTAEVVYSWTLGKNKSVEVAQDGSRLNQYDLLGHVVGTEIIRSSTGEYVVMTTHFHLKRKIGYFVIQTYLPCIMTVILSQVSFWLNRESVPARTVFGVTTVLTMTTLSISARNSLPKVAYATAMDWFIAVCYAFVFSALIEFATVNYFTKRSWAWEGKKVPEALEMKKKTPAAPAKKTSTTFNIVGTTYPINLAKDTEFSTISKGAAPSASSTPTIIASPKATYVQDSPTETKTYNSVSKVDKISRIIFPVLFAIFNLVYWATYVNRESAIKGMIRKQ

[9] = molecular target: T6, GABA-A receptor; alpha-1/beta-3/gamma-2 (Homo sapiens, UniProt P14867+P18507+P28472); assay: Binding affinity against alpha-1-beta-3-gamma-2 GABAA/BzR receptor subtype.
T6 sequence (P14867 whole entry): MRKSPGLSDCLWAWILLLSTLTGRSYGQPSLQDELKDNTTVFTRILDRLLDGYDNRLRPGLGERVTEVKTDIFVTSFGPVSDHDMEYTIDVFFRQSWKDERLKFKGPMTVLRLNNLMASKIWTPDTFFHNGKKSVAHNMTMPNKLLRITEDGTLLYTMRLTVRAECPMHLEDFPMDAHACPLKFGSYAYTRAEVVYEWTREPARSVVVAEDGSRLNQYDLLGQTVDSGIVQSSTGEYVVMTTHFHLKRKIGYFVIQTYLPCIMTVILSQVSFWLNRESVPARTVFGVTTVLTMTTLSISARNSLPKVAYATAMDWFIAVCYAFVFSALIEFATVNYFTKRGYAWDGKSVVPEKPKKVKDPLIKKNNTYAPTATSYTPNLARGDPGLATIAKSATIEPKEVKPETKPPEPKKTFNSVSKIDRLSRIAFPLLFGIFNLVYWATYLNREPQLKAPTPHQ
T6 sequence (P18507 whole entry): T2 sequence (P18507 whole entry)
T6 sequence (P28472 whole entry): T2 sequence (P28472 whole entry)

[10] = molecular target: T3, GABA-A receptor; alpha-1/beta-3/gamma-2 (Homo sapiens); assay: It is the ratio of Ki value for alpha-1-beta-3-gamma-2 to that of alpha-5-beta-3-gamma-2
[11] = molecular target: T4, GABA-A receptor; alpha-2/beta-3/gamma-2; assay: Binding affinity tested against alpha-2-beta-3-gamma-2 GABAA/BzR receptor subtype.

Row | Compound | inhibition [1] [%] | Ki [2] [nM] | inhibition [3] [%] | inhibition [4] [%] | inhibition [5] [%] | Ki [6] [nM] | Ki [7] [nM] | Ki [8] [nM] | Ki [9] [nM] | Ratio [10] | Ki [11] [nM]
1 | C#Cc1ccc2c(c1)C(=O)N1CCC[C@H]1c1c(-c3nc(-c4ccccc4)no3)ncn1-2 | 4 | 455 | 33 | 26 | 19 | – | – | – | – | – | –
2 | C#Cc1ccc2c(c1)C(=O)N1CC[C@H]1c1c(-c3nc(-c4ccccc4)no3)ncn1-2 | 14 | 374 | 10 | 29 | 15 | – | – | – | – | – | –
3 | CCOC(=O)c1ncn2c1CN(C)C(=O)c1cc(Br)ccc1-2 | – | – | – | – | – | 22 | 27 | 13 | – | – | –
4 | CCc1ccc2c(c1)C(=O)N(C)Cc1c(C(=O)OC(C)(C)C)ncn1-2 | – | 1.72 | – | – | – | 22.9 | – | 25.3 | 14.8 | 8.6 | 56
5 | CCN(CC)Cc1ncn2c1CN(C)C(=O)c1cc(Cl)ccc1-2 | – | 2580 | – | – | – | 30200 | – | 15400 | 9480 | 3.2 | 30000
6 | CN1Cc2c(C(=O)OC(C)(C)C)ncn2-c2ccc(C#C[Si](C)(C)C)cc2C1=O | – | 2.61 | – | – | – | 58.6 | – | 255 | 197 | 75.5 | 143
7 | CCOC(=O)c1ncn2c1CN(C)C(=O)c1cc(CC)ccc1-2 | – | 1.5 | – | – | – | 176 | – | 26.1 | 20.4 | 13.6 | 27
8 | CN1Cc2c(C(=O)OC(C)(C)C)ncn2-c2ccc([N+](=O)[O-])cc2C1=O | – | 3.5 | – | – | – | 22.5 | – | 30.2 | 12.8 | 3.7 | 49.8
9 | CN1Cc2c(C(=O)OC(C)(C)C)ncn2-c2ccc(N=C=S)cc2C1=O | – | 2.5 | – | – | – | 30.7 | – | 50 | 17.1 | 6.8 | 33.7
